Published values pooled from the literature.
Each line is one published result; the experiments were not run side by side. pIC50: −log10 of the molar value.
PADI4: Protein-arginine deiminase type-4 (PADI4, Homo sapiens, UniProt Q9UM07)
MAOB: Amine oxidase [flavin-containing] B (MAOB, Homo sapiens, UniProt P27338)
ALDH1A3: Retinaldehyde dehydrogenase 3 (ALDH1A3, Homo sapiens, UniProt P47895)
Pancreatic alpha-amylase: Pancreatic alpha-amylase (Homo sapiens, UniProt P04746)
CA9: Carbonic anhydrase 9 (CA9, Homo sapiens, UniProt Q16790)

N=C(CCl)NCCC[C@H](NC(=O)c1ccc2cc(Br)ccc2n1)C(=O)NCc1ccccc1  pIC50 (PADI4; enzyme activity; inhibitor; fluorescence; with preincubation): 5.83
O=C(O)CC(O)(CC(=O)O)C(=O)O  pIC50 (Catechol O-methyltransferase (Comt, Rattus norvegicus, UniProt P22734); enzyme activity; inhibitor): 3.02
N=C(CCl)NCCC[C@H](NC(=O)c1cccc(-c2ccc(B(O)O)cc2)c1)C(=O)NCc1ccccc1  pIC50 (PADI4; enzyme activity; inhibitor; fluorescence; with preincubation): 6.15
O=C(Nc1ccc(Cl)c(F)c1)c1ccc2c(c1)C(=O)NC2=O  pIC50 (MAOB; enzyme activity; inhibitor): 7.54
Cc1cc(O)c(-c2ccc([C@@H](C)CN(C)C)cc2)c2c1[nH]c(=O)c1sccc12  pIC50 (Cyclin-dependent kinase 18, with cyclin Y (CDK18, Homo sapiens, UniProt Q07002); enzyme activity; inhibitor): < 6.00
O=C1Nc2ccc(I)cc2/C1=C/c1cc(Br)c(O)c(Br)c1  pIC50 (Dual specificity tyrosine-phosphorylation-regulated kinase 4 (DYRK4, Homo sapiens, UniProt Q9NR20); enzyme activity; inhibitor): 5.31
COc1nc2ccc(Br)cc2cc1[C@@H](c1ccccc1)[C@@](O)(CCN(C)C)c1cccc2ccccc12  pIC50 (ALDH1A3; enzyme activity; inhibitor): > 5.00
O=C(Nc1ccc(Cl)c(Cl)c1)c1ccc2c(c1)C(=O)NC2=O  pIC50 (MAOB; enzyme activity; inhibitor): 7.85
N=C(CCl)NCCC[C@H](NC(=O)c1ccc2cc(O)ccc2n1)C(=O)NCc1ccccc1  pIC50 (PADI4; enzyme activity; inhibitor; fluorescence; with preincubation): 6.25
COc1cc(/C=N/NC(=S)N/N=C\c2ccc([N+](=O)[O-])cc2)ccc1Oc1ccnc2cc(Cl)ccc12  pIC50 (Pancreatic alpha-amylase; enzyme activity; inhibitor; absorbance): 4.28
N=C(CCl)NCCC[C@H](NC(=O)c1cccc(-c2ccc(O)cc2)c1)C(=O)NCc1ccccc1  pIC50 (PADI4; enzyme activity; inhibitor; fluorescence; with preincubation): 6.28
COc1ccc(N(Cc2csc(-c3ccc(C)cc3)n2)C(=O)CCCCCC(=O)NO)cc1  pIC50 (Histone deacetylase 9 (HDAC9, Homo sapiens, UniProt Q9UKV0); enzyme activity; inhibitor): < 5.00
O=C(CCNC(=O)CNC(=O)CC(c1ccccc1)(c1ccccc1)c1ccccc1)NC[C@@H]1CCCN(Cc2cccnc2F)C1  pIC50 (Muscarinic acetylcholine receptor M4 (CHRM4, Homo sapiens, UniProt P08173); ligand displacement; radioligand; cell membranes): < 4.52
N=C(CCl)NCCC[C@H](NC(=O)c1ccc(O)cc1)c1nc2ccccc2[nH]1  pIC50 (PADI4; enzyme activity; inhibitor; fluorescence; with preincubation): 6.14
NS(=O)(=O)c1cccc(Nc2nc(-c3cc4cc(Br)ccc4oc3=O)cs2)c1  pIC50 (CA9; enzyme activity; inhibitor): 5.72
COc1cc(/C=N/NC(=S)N/N=C/c2ccc(F)cc2)ccc1Oc1ccnc2cc(Cl)ccc12  pIC50 (Pancreatic alpha-amylase; enzyme activity; inhibitor; absorbance): 4.26
Cc1ccc(-c2ccccc2C=O)c(C)c1  pIC50 (ALDH1A3; enzyme activity; inhibitor): 4.36
COc1cc(/C=N/NC(=S)N/N=C/c2ccc(Br)s2)ccc1Oc1ccnc2cc(Cl)ccc12  pIC50 (Pancreatic alpha-amylase; enzyme activity; inhibitor; absorbance): 4.41
O=C(O)c1ccc(Nc2nc(-c3cc4cc(Br)ccc4oc3=O)cs2)cc1  pIC50 (CA9; enzyme activity; inhibitor): 5.36
COc1cc(/C=N/NC(=S)N/N=C\c2ccc(Cl)c(Cl)c2)ccc1Oc1ccnc2cc(Cl)ccc12  pIC50 (Pancreatic alpha-amylase; enzyme activity; inhibitor; absorbance): 4.34
COc1ccc2cc(C(=O)N[C@@H](CCCNC(=N)CCl)C(=O)NCc3ccccc3)[nH]c2c1  pIC50 (PADI4; enzyme activity; inhibitor; fluorescence; with preincubation): 6.44
